Consider 15 compounds from ChEMBL document CHEMBL1949636, “Optimization of phenylacetic acid derivatives for balanced CRTH2 and DP dual antagonists” (Bioorg Med Chem Lett, 2012).

Test [1] concerns the target T1, Prostaglandin D2 receptor 2 (Homo sapiens, UniProt Q9Y5Y4).
T1 sequence (Q9Y5Y4 whole entry): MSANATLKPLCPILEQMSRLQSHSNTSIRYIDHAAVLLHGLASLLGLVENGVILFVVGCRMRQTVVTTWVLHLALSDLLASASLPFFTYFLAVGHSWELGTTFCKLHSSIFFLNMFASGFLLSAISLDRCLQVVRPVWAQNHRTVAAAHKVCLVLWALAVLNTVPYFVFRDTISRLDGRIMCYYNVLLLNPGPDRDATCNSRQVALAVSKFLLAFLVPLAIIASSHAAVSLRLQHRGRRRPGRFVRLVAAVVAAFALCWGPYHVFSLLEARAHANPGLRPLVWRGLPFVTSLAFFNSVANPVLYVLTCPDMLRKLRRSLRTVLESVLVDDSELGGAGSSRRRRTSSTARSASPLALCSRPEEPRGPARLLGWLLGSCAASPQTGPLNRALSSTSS
Nature of the test: Displacement of [3H]PGD2 from human CRTH2 receptor expressed in HEK293 cells by scintillation counting in presence of 0.5% BSA. Format: cell-based. In a few lines:
(§1)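 Radioligand binding to intact HEK 293 cells stably expressing human CRTH2 or DP. Cells incubated with [3H]-PGD2 and increasing compound concentrations in binding buffer containing 0.5% BSA. After washing, bound [3H]-PGD2 counted by scintillation. […] Mean of three experiments; standard deviation 30%.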

Test [2] has as its target T2, Prostaglandin D2 receptor (Homo sapiens, UniProt Q13258).
T2 sequence (Q13258 whole entry): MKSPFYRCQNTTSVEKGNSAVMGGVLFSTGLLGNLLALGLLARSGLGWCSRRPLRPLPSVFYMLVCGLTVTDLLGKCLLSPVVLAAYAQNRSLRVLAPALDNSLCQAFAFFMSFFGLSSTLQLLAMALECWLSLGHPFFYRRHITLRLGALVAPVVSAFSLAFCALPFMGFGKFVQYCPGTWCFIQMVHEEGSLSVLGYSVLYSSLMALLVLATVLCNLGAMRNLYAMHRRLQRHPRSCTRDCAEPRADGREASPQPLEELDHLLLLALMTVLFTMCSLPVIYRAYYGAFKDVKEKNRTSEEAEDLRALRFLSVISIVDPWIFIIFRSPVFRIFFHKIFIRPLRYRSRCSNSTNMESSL
The test can be described thus: Displacement of [3H]PGD2 from human DP receptor expressed in HEK293 cells by scintillation counting in presence of 0.5% BSA. The format is cell-based. Summed up: as §1

Test [3] concerns the target T1, Prostaglandin D2 receptor 2. Nature of the test: Displacement of [3H]PGD2 from human CRTH2 receptor expressed in HEK293 cells by scintillation counting in presence of 50% plasma. Format: cell-based. Summed up: (§2)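 Whole-cell [3H]-PGD2 binding on HEK 293 cells stably expressing human CRTH2 or DP, run in binding buffer containing 50% human plasma. Test compound added at increasing concentrations. Cells washed, and remaining bound radioligand measured by scintillation counting. Mean of three experiments; standard deviation 30%.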

For test [4], the target named is T2, Prostaglandin D2 receptor. Nature of the test: Displacement of [3H]PGD2 from human DP receptor expressed in HEK293 cells by scintillation counting in presence of 50% plasma. The format is cell-based. Summed up: as §2
(In general: Displacement assays read how much labelled ligand stays bound in the presence of the test substance.)

The target in test [5] is T3, Prostaglandin D2 receptor 2 (Homo sapiens) (UniProt Q9Y5Y4).
T3 sequence (whole entry): T1 sequence (Q9Y5Y4 whole entry)
The test can be described thus: Antagonist activity at CRTH2 receptor in human eosinophol assessed as inhibition of PGD2-induced eosinophol shape change preincubated for 10 mins prior PGD2 stimulation measured after 10 mins by FACS flow cytometry. Format: functional. Summed up:
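Granulocytes enriched from normal donor peripheral blood by density-gradient centrifugation; erythrocytes removed by ACK lysis. Cells pre-incubated 10 min at room temperature with antagonist or vehicle (0.05% DMSO), then stimulated with PGD2 (600–0.003 nM, 1:3 dilution) 10 min at 37 °C. Fixed in 1% final paraformaldehyde. Eosinophils gated as FL2-positive; geometric mean forward scatter used to derive IC50.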
On the technique in general: Flow cytometry measures light scatter and fluorescence of single cells or particles in a stream.

The target of test [6] is T4, Prostaglandin D2 receptor (Homo sapiens) (UniProt Q13258).
T4 sequence (whole entry): T2 sequence (Q13258 whole entry)
The test can be described thus: Antagonist activity at DP receptor in PGD2-stimulated human platelets in 80% whole blood assessed as inhibition of IBMX-stimulated cAMP production preincubated for 30 mins prior PGD2 stimulation measured after 60 mins by immunoassay. The format is functional, tissue-based. In a few lines: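 IBMX added to human whole blood at 1 mM final. Treated blood incubated with antagonist 30 min at 37 °C, then transferred to PGD2 at various concentrations for 60 min at 37 °C. Blood lysed and cAMP measured by direct immunoassay. PGD2-stimulated cAMP curves fitted with a Hill model.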
(Changes in cAMP serve as a functional read-out for many G protein-coupled receptors.)

In general, IC50 refers to the concentration at which inhibition is half-maximal. A word on the Kb: it is the equilibrium dissociation constant of an antagonist, usually derived from a functional assay.

SMILES strings stand for the structures. A value given as a limit tells only on which side of the number the result lay.

As to `CCCc1nc(-c2ccc(Oc3ccc(CC(=O)O)cc3OC)c(NS(=O)(=O)c3ccc(Cl)cc3Cl)c2)n[nH]1`, the half-maximal inhibitory concentration (IC50) came out at 4 nM in test [1] and 10 nM in test [2].

For `CCCc1cc(-c2ccc(Oc3ccc(CC(=O)O)cc3OC)c(NS(=O)(=O)c3ccc(Cl)cc3Cl)c2)n[nH]1`, the IC50 in test [1] amounted to 2 nM; in test [2] it was 4 nM; in test [3], 8 nM; in test [4], 46 nM. For the same compound, the results for the Kb in test [5] and in test [6] were 0.084 nM and 5 nM, respectively.

As for `CCCCNC(=O)c1ccc([S+]([O-])c2ccc(CC(=O)O)cc2)c(NS(=O)(=O)c2ccc(Cl)cc2Cl)c1` (stereo not drawn), the IC50 in test [1] was 660 nM; in test [2] it was more than 10000 nM.

For `CCCCNC(=O)c1ccc(Oc2ccc3c(c2)OCC3CC(=O)O)c(NS(=O)(=O)c2ccc(Cl)cc2Cl)c1` (stereo not drawn), the IC50 in test [1] turned out to be 580 nM; in test [2] it was 150 nM.

As to `CCc1nc(-c2ccc(Oc3ccc(CC(=O)O)cc3OC)c(NS(=O)(=O)c3ccc(Cl)cc3Cl)c2)n[nH]1`, the IC50 in test [1] came out at 6 nM; in test [2], 15 nM.

For `CCCCNC(=O)c1ccc(Oc2ccc(CC(=O)O)nc2)c(NS(=O)(=O)c2ccc(Cl)cc2Cl)c1`, the concentration for half-maximal inhibition (IC50) in test [1] was 10 nM; in test [2], 230 nM.

As to `CCCCNC(=O)c1ccc(Oc2ccc(CC(=O)O)cn2)c(NS(=O)(=O)c2ccc(Cl)cc2Cl)c1`, the results for the IC50 in test [1] and in test [2] were 310 nM and 480 nM, respectively.

For `CCCCNC(=O)c1ccc(Oc2ccc3c(CC(=O)O)c[nH]c3c2)c(NS(=O)(=O)c2ccc(Cl)cc2Cl)c1`, the half-inhibitory concentration (IC50) in test [1] is 3 nM; in test [2] it was 83 nM.

Turning to `CCCCNC(=O)c1ccc(Cc2ccc(CC(=O)O)cc2OC)c(NS(=O)(=O)c2ccc(Cl)cc2Cl)c1`, the results for the IC50 in test [1] and in test [2] were 2 nM and 6 nM, respectively.

As to `CCCCNC(=O)c1ccc(Oc2ccc3c(ccn3CC(=O)O)c2)c(NS(=O)(=O)c2ccc(Cl)cc2Cl)c1`, the 50% inhibitory concentration (IC50) in test [1] turned out to be 2 nM; in test [2] it was 29 nM.

In the case of `CCCCNC(=O)c1ccc(S(=O)(=O)c2ccc(CC(=O)O)cc2)c(NS(=O)(=O)c2ccc(Cl)cc2Cl)c1`, the IC50 in test [1] was 400 nM; in test [2] it was more than 10000 nM.

In the case of `CCCCNC(=O)c1ccc(Oc2ccc3c(CC(=O)O)coc3c2)c(NS(=O)(=O)c2ccc(Cl)cc2Cl)c1`, the 50% inhibitory concentration (IC50) in test [1] and in test [2] was 5 nM in each case.

For `CCCCNC(=O)c1ccc(Sc2ccc(CC(=O)O)cc2)c(NS(=O)(=O)c2ccc(Cl)cc2Cl)c1`, the IC50 in test [1] stood at 21 nM; in test [2] it was 630 nM.

Consider `CCCc1nc(-c2ccc(Oc3ccc(CC(=O)O)cc3OC)c(NS(=O)(=O)c3ccc(Cl)cc3Cl)c2)c[nH]1`, for which the IC50 in test [1] came out at 2 nM; in test [2], 10 nM; in test [3], 20 nM; in test [4], 110 nM. Besides, the antagonist equilibrium constant (Kb) in test [5] amounted to 0.18 nM; in test [6] it was 50 nM.

As for `CCc1noc(-c2ccc(Oc3ccc(CC(=O)O)cc3OC)c(NS(=O)(=O)c3ccc(Cl)cc3Cl)c2)n1`, the 50% inhibitory concentration (IC50) worked out at 770 nM in test [1] and 23 nM in test [2].
